For 28 compounds, Activity results are on record in ChEMBL document CHEMBL1811884, “Bioactive neo-clerodane diterpenoids from the whole plants of Ajuga ciliata Bunge” (J Nat Prod, 2011).

Data set [1] relates to SH-SY5Y. Briefly: Neuroprotective activity against MPP+-induced neuronal cell death in human SH-SY5Y cells assessed as cell viability at 3 uM pretreated for 2 hrs before MPP+ administration measured after 4 hrs by MTT assay. The class given is functional. The method in brief:
(§1)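 SH-SY5Y cells grown at 37 °C in DMEM with 10% heat-inactivated FBS and penicillin/streptomycin, detached with 1 mM EGTA in PBS for 15 min, seeded at 1 × 10^4 cells/well and incubated 24 h. Cells were pretreated 2 h with compound at 3, 10 or 30 μM, then exposed to MPP+ medium. MTT was added to 0.5 mg/mL final, incubated 4 h, and formazan read at 550 nm. Guanosine served as positive control. Triplicates, mean ± SEM, ANOVA with Student–Newman–Keuls test.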

The subject of data set [2] is SH-SY5Y. Briefly: Neuroprotective activity against MPP+-induced neuronal cell death in human SH-SY5Y cells assessed as cell viability at 10 uM pretreated for 2 hrs before MPP+ administration measured after 4 hrs by MTT assay. The class given is functional. An outline of the steps: as §1
A general note: Formazan colour is commonly taken as a measure of viable cells.

Data set [3] has as its system SH-SY5Y. Briefly: Neuroprotective activity against MPP+-induced neuronal cell death in human SH-SY5Y cells assessed as cell viability at 30 uM pretreated for 2 hrs before MPP+ administration measured after 4 hrs by MTT assay. The class given is functional. The method in brief: as §1
Data set [4] has as its system SH-SY5Y. As to the kind of experiment: Cytotoxicity in human SH-SY5Y cells at 3 to 30 uM by MTT assay. The data set is classed as cell-based. The method in brief:
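SH-SY5Y human dopaminergic neuroblastoma cells grown at 37 °C, 5% CO2, in DMEM with 10% inactivated FBS and penicillin/streptomycin. Cells detached with 1 mM EGTA in PBS for 15 min, seeded at 1 × 10^4 cells/well, and incubated 24 h. Compounds given at 3, 10 and 30 μM. MTT added to 0.5 mg/mL final for 4 h at 37 °C; formazan read at 550 nm. Run in triplicate.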

SMILES strings stand for the structures. Activity calls are given as the source filed them. No cut-off for these calls is given here.

In the case of `C/C=C(\C)C(=O)OC[C@@]12[C@@H](OC(C)=O)C[C@@H](C)[C@](C)(CCC3=CC(=O)OC3)[C@H]1CCC[C@]2(O)CCl`, the result in data set [1], in data set [2] and in data set [3] was inactive.

Consider `CC[C@H](C)C(=O)O[C@@H]1CC[C@]2(CO2)[C@]2(COC(C)=O)[C@@H](OC(C)=O)C[C@@H](C)[C@](C)(C[C@H](O)C3=CC(=O)OC3)[C@@H]12`, for which the result in data set [1], in data set [2] and in data set [3] was inactive.

`C/C=C(\C)C(=O)O[C@@H](C[C@@]1(C)[C@H](C)C[C@H](OC(C)=O)[C@]2(COC(C)=O)[C@@H]1[C@H](OC(=O)/C(C)=C/C)CC[C@]21CO1)C1=CC(=O)OC1` [AJUGATAKASIN A]: the results for the Activity in data set [1], in data set [2] and in data set [3] were 66.3%, 71.5% and 78.2%, respectively.

Take `CC(=O)OC[C@]12[C@@H](OC(C)=O)C[C@@H](C)[C@]3(C)C[C@H](C4=CC(=O)OC4)O[C@H](CC[C@]14CO4)[C@H]32` [AJUGACILIATIN H]: the Activity in data set [1] is on record as 65.2%; in data set [2], 74.2%; in data set [3], 78.2%.

With `C/C=C(\C)C(=O)O[C@@H]1CC[C@](O)(CCl)[C@]2(COC(C)=O)[C@@H](OC(C)=O)C[C@@H](C)[C@](C)(C[C@H](O)C3=CC(=O)OC3)[C@@H]12` [AJUGAMARIN A1 CHLOROHYDRIN], the Activity in data set [1] is recorded as 67.1%; in data set [2] it was 69.2%; in data set [3], 73.8%.

On to `CC(=O)OC[C@@]12[C@@H](OC(C)=O)C[C@@H](C)[C@](C)(C[C@H](O)C3=CC(=O)OC3)[C@H]1[C@H](OC(C)=O)CC[C@]21CO1`, for which the outcome in data set [1], in data set [2] and in data set [3] was inactive.

On to `C/C=C(\C)C(=O)[C@@H]1CC[C@]2(CO2)[C@]2(COC(C)=O)[C@@H](OC(C)=O)C[C@@H](C)[C@](C)(C[C@H](OC(=O)[C@@H](C)CC)C3=CC(=O)OC3)[C@@H]12`, for which the result in data set [1], in data set [2] and in data set [3] was inactive.

For `C/C=C(\C)C(=O)O[C@@H]1CC[C@]2(CO2)[C@]2(COC(C)=O)[C@@H](OC(C)=O)C[C@@H](C)[C@](C)(C[C@H](O)C3=CC(=O)OC3)[C@@H]12` [AJUGAMARIN A1], the values for the Activity in data set [1], in data set [2] and in data set [3] were 65.3%, 73.4% and 81.9%, respectively.

With `C/C=C(\C)C(=O)OC[C@@]12[C@H](CCC[C@]1(O)COC(C)=O)[C@@](C)(CCC1=CC(=O)OC1)[C@H](C)C[C@@H]2O`, the result in data set [1], in data set [2] and in data set [3] was inactive.

`CC(=O)OC[C@@]12[C@@H](OC(C)=O)C[C@@H](C)[C@](C)(C[C@H](O)C3=CC(=O)OC3)[C@H]1CCC[C@]21CO1`: the outcome in data set [1], in data set [2] and in data set [3] was inactive.

As to `C/C=C(\C)C(=O)O[C@@H](C[C@@]1(C)[C@H](C)C[C@H](OC(C)=O)[C@]2(COC(C)=O)[C@@H]1[C@H](OC(=O)/C(C)=C/C)CC[C@]2(O)CCl)C1=CC(=O)OC1`, the result in data set [1], in data set [2] and in data set [3] was inactive.

`Nc1nc2c(ncn2[C@@H]2O[C@H](CO)[C@@H](O)[C@H]2O)c(=O)[nH]1` [GUANOSINE]: the results for the Activity in data set [1], in data set [2] and in data set [3] were 70%, 79.7% and 90.1%, respectively.

Consider `C/C=C(\C)C(=O)O[C@@H]1CC[C@](O)(CCl)[C@]2(COC(C)=O)[C@@H](OC(C)=O)C[C@@H](C)[C@](C)(C[C@H](OC(=O)[C@@H](C)CC)C3=CC(=O)OC3)[C@@H]12`, for which the outcome in data set [1], in data set [2] and in data set [3] was inactive.

Turning to `CC[C@H](C)C(=O)O[C@@H](C[C@@]1(C)[C@H](C)C[C@H](OC(C)=O)[C@]2(COC(C)=O)[C@@H]1[C@H](OC(=O)[C@@H](C)CC)CC[C@]2(O)CCl)C1=CC(=O)OC1`, the outcome in data set [1], in data set [2] and in data set [3] was inactive.

For `C/C=C(\C)C(=O)O[C@@H](C[C@@]1(C)[C@H](C)C[C@H](OC(C)=O)[C@]2(COC(C)=O)[C@@H]1[C@H](OC(=O)[C@@H](C)CC)CC[C@]21CO1)C1=CC(=O)OC1` [AJUGAMARIN H1], the Activity in data set [1] was determined as 67.3%; in data set [2], 70.4%; in data set [3] it was 87.5%.

In the case of `C/C=C(\C)C(=O)O[C@@H]1CC[C@]2(CO2)[C@]2(COC(C)=O)[C@@H](OC(C)=O)C[C@@H](C)[C@](C)(C[C@H](OC(C)=O)C3=CC(=O)OC3)[C@@H]12`, the outcome in data set [1], in data set [2] and in data set [3] was inactive.

Regarding `CC[C@H](C)C(=O)O[C@@H](C[C@@]1(C)[C@H](C)C[C@H](OC(C)=O)[C@]2(COC(C)=O)[C@@H]1[C@H](OC(C)=O)CC[C@]2(O)CCl)C1=CC(=O)OC1` [AJUGACILIATIN B], the Activity in data set [1] is 67.4%; in data set [2], 80.4%; in data set [3] it was 88.2%.

`C/C=C(\C)C(=O)OC[C@@]12[C@@H](OC(C)=O)C[C@@H](C)[C@](C)(CCC3=CC(=O)OC3)[C@H]1CCC[C@]21CO1`: the outcome in data set [1], in data set [2] and in data set [3] was inactive.

With `CC(=O)OC[C@]12[C@@H](OC(C)=O)C[C@@H](C)[C@]3(C)C[C@H](C4=CC(=O)OC4)O[C@H](CC[C@]1(O)CO)[C@H]32` [AJUGACILIATIN G], the figures for the Activity in data set [1], in data set [2] and in data set [3] were 69.1%, 73.6% and 81.5%, respectively.

For `C/C=C(\C)C(=O)OC[C@@]1(O)CCC[C@@H]2[C@@](C)(CCC3=CC(=O)OC3)[C@H](C)C[C@H](O)[C@]21CO`, the result in data set [1], in data set [2] and in data set [3] was inactive.

In the case of `CC[C@H](C)C(=O)O[C@@H]1CC[C@](O)(CCl)[C@]2(COC(C)=O)[C@@H](OC(C)=O)C[C@@H](C)[C@](C)(C[C@H](OC(C)=O)C3=CC(=O)OC3)[C@@H]12`, the result in data set [1], in data set [2] and in data set [3] was inactive.

As to `C/C=C(\C)C(=O)OC[C@@]12[C@H](CCC[C@]1(O)CO)[C@@](C)(CCC1=CC(=O)OC1)[C@H](C)C[C@@H]2O`, the result in data set [1], in data set [2] and in data set [3] was inactive.

Regarding `CC(=O)OC[C@@]12[C@@H](OC(C)=O)C[C@@H](C)[C@](C)(C[C@H](OC(C)=O)C3=CC(=O)OC3)[C@H]1[C@H](OC(C)=O)CC[C@]21CO1`, the result in data set [1], in data set [2] and in data set [3] was inactive.

Turning to `C/C=C(\C)C(=O)O[C@@H](C[C@@]1(C)[C@H](C)C[C@H](OC(C)=O)[C@]2(COC(C)=O)[C@@H]1CCC[C@]21CO1)C1=CC(=O)OC1`, the result in data set [1], in data set [2] and in data set [3] was inactive.

Turning to `CC[C@H](C)C(=O)O[C@@H](C[C@@]1(C)[C@H](C)C[C@H](OC(C)=O)[C@]2(COC(C)=O)[C@@H]1[C@H](OC(=O)[C@@H](C)CC)CC[C@]21CO1)C1=CC(=O)OC1` [AJUGATAKASIN B], the Activity worked out at 70.2% in data set [1], 76.5% in data set [2] and 84.3% in data set [3].

`CC(=O)OC[C@]12[C@@H](OC(C)=O)C[C@@H](C)[C@]3(C)C[C@H](C4=CC(=O)OC4)O[C@H](CC[C@]1(O)CCl)[C@H]32`: the result in data set [1], in data set [2] and in data set [3] was inactive.

On to `C/C=C(\C)C(=O)O[C@@H]1CC[C@](O)(CCl)[C@]2(COC(C)=O)[C@@H](OC(C)=O)C[C@@H](C)[C@](C)(C[C@H](OC(C)=O)C3=CC(=O)OC3)[C@@H]12` [AJUGAMARIN A2 CHLOROHYDRIN], for which the Activity in data set [1] is recorded as 71%; in data set [2], 79.7%; in data set [3], 83.7%.

`C/C=C(\C)C(=O)O[C@@H](C[C@@]1(C)[C@H](C)C[C@H](OC(C)=O)[C@]2(COC(C)=O)[C@@H]1[C@H](OC(C)=O)CC[C@]21CO1)C1=CC(=O)OC1` [AJUGANIPPONIN A]: the Activity result is reported as “Non-toxic” in data set [4], 65.4% in data set [1], 69.2% in data set [2] and 76.6% in data set [3].
